Converted amounts (≈) assume the structure as drawn. *1 amine or outer side, *2 acyl side, *3 side chain or, on linkers, in order; H or OH if unused. Where a SMILES comes first, the peptide text is derived from it. Bridges are numbered along the chain shown (N, C = ends). [ ]: non-standard residue; d: D form. The star is where a group is joined. pTerphenylCO(4''-OnC5H11) = CCCCCOc1ccc(-c2ccc(-c3ccc(C(=O)*)cc3)cc2)cc1; Orn(4R-OH,5R-OH) = O=C([C@H](C[C@@H](O)[C@@H](O)N[*:3])N[*:1])[*:2]; hTyr(3S-OH,4S-OH) = N[C@H](C(=O)O)[C@H](O)[C@@H](O)c1ccc(O)cc1; Pro(3S-OH,4S-Me) = C[C@H]1CN[C@H](C(=O)O)[C@H]1O; Hyp = O=C(O)[C@@H]1C[C@@H](O)CN1
Columns and labels:
[1] = test system: Candida albicans; assay: Antifungal activity against Candida albicans 580 after 24 hrs; format: functional; settings: Candida albicans, 580, 24 h
How it was run: (§1)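 Broth microdilution per CLSI M27-A3 in RPMI 1640; inoculum 0.5 × 10³ to 2.5 × 10³ cells/ml, 35°C. […] Three separate occasions in duplicate, mean reported; C. krusei ATCC 6258 and C. parapsilosis ATCC 22019 as daily QC.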

[2] = test system: Nakaseomyces glabratus; assay: Antifungal activity against Candida glabrata 32930 after 24 hrs; format: functional; settings: Nakaseomyces glabratus, 32930, 24 h; how it was run: as §1
[3] = test system: Candida albicans; assay: Antifungal activity against Candida albicans 98-210 after 24 hrs; format: functional; settings: 98-210, 24 h; how it was run: as §1
[4] = test system: Candida parapsilosis; assay: Antifungal activity against Candida parapsilosis infected in ICR Swiss mouse assessed log reduction in bacterial count […]; format: functional
How it was run: (§2)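 Female ICR Swiss mice, neutropenic via cyclophosphamide s.c. (150 mg/kg day −4, 100 mg/kg day −1 and day +2), infected by tail-vein injection of clinical isolates 2 h before therapy. Intraperitoneal dosing every 24 h for 4 days, 4–6 dose levels from 0.078 to 160 mg/kg, 3 mice per regimen. Kidney CFU counted at 96 h. Sigmoid dose-effect fit gives static dose and 1 log kill dose relative to burden at start of therapy.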

[5] = test system: Nakaseomyces glabratus; assay: Antifungal activity against Candida glabrata 33616 after 24 hrs; format: functional; settings: Nakaseomyces glabratus, 33616, 24 h
How it was run: (§3)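 MICs by CLSI M27-A3 broth dilution in RPMI 1640, inoculum 0.5 × 10³ to 2.5 × 10³ cells/ml, 35°C. Read visually at 24 h as the lowest concentration giving ≥50% growth reduction versus control. Run on three occasions in duplicate and reported as the mean. C. krusei ATCC 6258 and C. parapsilosis ATCC 22019 served as QC strains.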

[6] = test system: Nakaseomyces glabratus; assay: Antifungal activity against Candida glabrata infected in ICR Swiss mouse; format: functional; how it was run: as §2
[7] = Ratio of AUC (0 to 24 hrs) in Candida albicans infected neutropenic ICR Swiss mouse to MIC for Candida albicans at static dose after 24 hrs; format: functional
How it was run: (§4)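 Neutropenic mice were infected iv and treated 2 h later. Four to six ip dose levels (0.078–160 mg/kg) were given every 24 h for 4 days, 3 mice per regimen. Kidney CFU were counted at 96 h. A sigmoid dose-effect model gave the static and 1-log-kill doses relative to burden at therapy start.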

[8] = Ratio of AUC (0 to 24 hrs) in Candida albicans infected neutropenic ICR Swiss mouse to MIC for Candida albicans at 1 log kill dose after 24 hrs; format: functional; how it was run: as §4
[9] = test system: Candida albicans; assay: Antifungal activity against Candida albicans K1 after 24 hrs; format: functional; settings: K1, 24 h; how it was run: as §1
[10] = test system: Nakaseomyces glabratus; assay: Antifungal activity against Candida glabrata 37661 after 24 hrs; format: functional; settings: Nakaseomyces glabratus, 37661, 24 h; how it was run: as §3
[11] = test system: Candida albicans; assay: Antifungal activity against Candida albicans infected in ICR Swiss mouse; format: functional; how it was run: as §2
[12] = Ratio of AUC (0 to 24 hrs) in Candida glabrata infected neutropenic ICR Swiss mouse to MIC for Candida glabrata at 1 log kill dose after 24 hrs; format: functional; how it was run: as §4
[13] = Ratio of fAUC (0 to 24 hrs) in Candida glabrata infected neutropenic ICR Swiss mouse to MIC for Candida glabrata at 1 log kill dose after 24 hrs; format: functional
[14] = test system: Candida parapsilosis; assay: Antifungal activity against Candida parapsilosis 20423.072 after 24 hrs; format: functional; settings: Lodderomyces parapsilosis, 20423.072, 24 h; how it was run: as §3
[15] = AUC (0 to 24 hrs) in Candida albicans infected neutropenic ICR Swiss mouse at 5 mg/kg, ip; format: ADME, organism-based; design: time < 24 hr, dose 5 mg/kg, route intraperitoneal; settings: plasma
How it was run: (§5)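 Neutropenic female ICR Swiss mice (cyclophosphamide sc at 150 mg/kg on day −4, 100 mg/kg on day −1 and day +2) infected iv via tail vein with Candida; single ip doses of 5, 20 or 80 mg/kg. Serum drawn from 3 mice per time point at eight time points and assayed by microbiologic assay (C. albicans K1) or […]. Noncompartmental analysis; AUC by trapezoidal rule.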

[16] = test system: Nakaseomyces glabratus; assay: Antifungal activity against Candida glabrata 34341 after 24 hrs; format: functional; settings: Nakaseomyces glabratus, 34341, 24 h; how it was run: as §3
[17] = test system: Nakaseomyces glabratus; assay: Antifungal activity against Candida glabrata 5376 after 24 hrs; format: functional; settings: Nakaseomyces glabratus, 5376, 24 h; how it was run: as §1
[18] = test system: Candida parapsilosis; assay: Antifungal activity against Candida parapsilosis 20385.079 after 24 hrs; format: functional; settings: Lodderomyces parapsilosis, 20385.079, 24 h; how it was run: as §3
[19] = test system: Nakaseomyces glabratus; assay: Antifungal activity against Candida glabrata infected in neutropenic ICR Swiss mouse assessed log reduction in bacterial count […]; format: functional; how it was run: as §2
[20] = Ratio of AUC (0 to 24 hrs) in Candida glabrata infected neutropenic ICR Swiss mouse to MIC for Candida glabrata at static dose after 24 hrs; format: functional; how it was run: as §4
[21] = test system: Candida parapsilosis; assay: Antifungal activity against Candida parapsilosis 20450.096 after 24 hrs; format: functional; settings: Lodderomyces parapsilosis, 20450.096, 24 h; how it was run: as §3
[22] = test system: Candida parapsilosis; assay: Antifungal activity against Candida parapsilosis 20477.048 after 24 hrs; format: functional; settings: Lodderomyces parapsilosis, 20477.048, 24 h; how it was run: as §3
[23] = test system: Nakaseomyces glabratus; assay: Antifungal activity against Candida glabrata 513 after 24 hrs; format: functional; settings: Nakaseomyces glabratus, 513, 24 h; how it was run: as §1
[24] = test system: Nakaseomyces glabratus; assay: Fungistatic activity against Candida glabrata infected in neutropenic ICR Swiss mouse after 24 hrs; format: functional; how it was run: as §2
[25] = test system: Candida albicans; assay: Antifungal activity against Candida albicans infected in ICR Swiss mouse assessed as log reduction in bacterial count […]; format: functional; how it was run: as §2
[26] = test system: Candida parapsilosis; assay: Antifungal activity against Candida parapsilosis 20553.009 after 24 hrs; format: functional; settings: Lodderomyces parapsilosis, 20553.009, 24 h; how it was run: as §3
[27] = Ratio of fAUC (0 to 24 hrs) in Candida parapsilosis infected neutropenic ICR Swiss mouse to MIC for Candida parapsilosis at 1 log kill dose after 24 hrs; format: functional
[28] = test system: Candida parapsilosis; assay: Antifungal activity against Candida parapsilosis 20519.069 after 24 hrs; format: functional; settings: Lodderomyces parapsilosis, 20519.069, 24 h; how it was run: as §3
[29] = test system: Candida parapsilosis; assay: Fungistatic activity against Candida parapsilosis infected in neutropenic ICR Swiss mouse after 24 hrs; format: functional; how it was run: as §2
[30] = Ratio of AUC (0 to 24 hrs) in Candida parapsilosis infected neutropenic ICR Swiss mouse to MIC for Candida parapsilosis at static dose after 24 hrs; format: functional; how it was run: as §4
[31] = test system: Nakaseomyces glabratus; assay: Antifungal activity against Candida glabrata 33609 after 24 hrs; format: functional; settings: Nakaseomyces glabratus, 33609, 24 h; how it was run: as §1
[32] = test system: Nakaseomyces glabratus; assay: Antifungal activity against Candida glabrata 35315 after 24 hrs; format: functional; settings: Nakaseomyces glabratus, 35315, 24 h; how it was run: as §3
[33] = test system: Candida parapsilosis; assay: Antifungal activity against Candida parapsilosis 20435.057 after 24 hrs; format: functional; settings: Lodderomyces parapsilosis, 20435.057, 24 h; how it was run: as §3
[34] = Ratio of AUC (0 to 24 hrs) in Candida parapsilosis infected neutropenic ICR Swiss mouse to MIC for Candida parapsilosis at 1 log kill dose after 24 hrs; format: functional; how it was run: as §4
[35] = AUC (0 to 24 hrs) in Candida albicans infected neutropenic ICR Swiss mouse at 20 mg/kg, ip; format: ADME, organism-based; design: time < 24 hr, dose 20 mg/kg, route intraperitoneal; settings: plasma; how it was run: as §5
[36] = test system: Candida parapsilosis; assay: Antifungal activity against Candida parapsilosis infected in ICR Swiss mouse; format: functional; how it was run: as §2
[37] = test system: Candida parapsilosis; assay: Antifungal activity against Candida parapsilosis 20557.012 after 24 hrs; format: functional; settings: Lodderomyces parapsilosis, 20557.012, 24 h; how it was run: as §3
[38] = test system: Candida parapsilosis; assay: Antifungal activity against Candida parapsilosis 20477.078 after 24 hrs; format: functional; settings: Lodderomyces parapsilosis, 20477.078, 24 h; how it was run: as §3

CCCCCOc1ccc(-c2ccc(-c3ccc(C(=O)N[C@H]4C[C@@H](O)[C@@H](O)NC(=O)[C@@H]5[C@@H](O)[C@@H](C)CN5C(=O)[C@H]([C@@H](C)O)NC(=O)[C@H]([C@H](O)[C@@H](O)c5ccc(O)cc5)NC(=O)[C@@H]5C[C@@H](O)CN5C(=O)[C@H]([C@@H](C)O)NC4=O)cc3)cc2)cc1 [ANIDULAFUNGIN] ({pTerphenylCO(4''-OnC5H11)}-[Orn(4R-OH,5R-OH)]T[Hyp][hTyr(3S-OH,4S-OH)]T[Pro(3S-OH,4S-Me)]; lactam 1-C)
MIC [1]: 0.015 µg/mL (≈ 0.0132 µM)
MIC [2]: 0.06 µg/mL (≈ 0.0526 µM)
MIC [3]: 0.015 µg/mL (≈ 0.0132 µM)
Activity [4]: 47 mg/kg
MIC [5]: 1 µg/mL (≈ 0.877 µM)
Emax [6]: 6 log10 CFU/kidneys
ED50 ([6]; Nakaseomyces glabratus): 15.5 mg/kg
Ratio [7]: 2782
Ratio [8]: 9125
MIC [9]: 0.015 µg/mL (≈ 0.0132 µM)
MIC [10]: 2 µg/mL (≈ 1.75 µM)
Emax [11]: 6.9 log10 CFU/kidneys
ED50 ([11]; Candida albicans): 26.1 mg/kg
Ratio [12]: 3188
Ratio [13]: 32
MIC [14]: 1 µg/mL (≈ 0.877 µM)
AUC(0-t) at 24 h [15]: 96 µg·h/mL
MIC [16]: 0.12 µg/mL (≈ 0.105 µM)
MIC [17]: 0.03 µg/mL (≈ 0.0263 µM)
MIC [18]: 1 µg/mL (≈ 0.877 µM)
Activity [19]: 39 mg/kg
Ratio [20]: 1366
MIC [21]: 1 µg/mL (≈ 0.877 µM)
MIC [22]: 2 µg/mL (≈ 1.75 µM)
MIC [23]: 0.06 µg/mL (≈ 0.0526 µM)
Activity [24]: 21.1 mg/kg
Activity [25]: 4.25 mg/kg
MIC [26]: 2 µg/mL (≈ 1.75 µM)
Ratio [27]: 22
MIC [28]: 4 µg/mL (≈ 3.51 µM)
Activity [29]: 51 mg/kg
Ratio [30]: 1154
MIC [31]: 0.03 µg/mL (≈ 0.0263 µM)
MIC [32]: 0.25 µg/mL (≈ 0.219 µM)
MIC [33]: 1 µg/mL (≈ 0.877 µM)
Ratio [34]: 2244
AUC(0-t) at 24 h [35]: 382 µg·h/mL
Emax [36]: 5.8 log10 CFU/kidneys
ED50 ([36]; Lodderomyces parapsilosis): 7.2 mg/kg
MIC [37]: 0.5 µg/mL (≈ 0.438 µM)
MIC [38]: 2 µg/mL (≈ 1.75 µM)

— ChEMBL document CHEMBL1255494, “In vivo comparison of the pharmacodynamic targets for echinocandin drugs against Candida species” (Antimicrob Agents Chemother, 2010)
